Experimental data as given in PMC3496770 (Journal of chromatography. A, 2012).

How the values were obtained:
[1] = measured by this polymer-water method; cited from earlier work
[2] = Determination of log Ppw and pKa by polymer film; format: physicochemical; settings: both UHPLC and plate reader; p>0.05
Summary of the method: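 The solute, in 20 mM phosphate-citrate, 20 mM phosphate or TFA buffers (pH 0.9–10.0), was added over the films and shaken at 500 rpm, 25 °C, to equilibrium. The aqueous supernatant was quantified by C18 UHPLC or plate-reader UV at 343 nm. Dpw came from initial versus equilibrium aqueous concentration and phase ratio. Ppw and pKa were derived across pH. Duplicates, SEM.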

| Ppw− (conditional partition coefficient of the anionic form) [2] | Compound | log P [1] |
| --- | --- | --- |
|  | Clc1ccc(COC(Cn2ccnc2)c2ccc(Cl)cc2Cl)cc1 (centres unmarked) [econazole] | 4.83 |
| statistically zero | CC1=CC(c2ccccc2)=NS(=O)(=O)N1 [2H-1,2,6-thiadiazine, 3-methyl-5-phenyl-, 1,1-dioxide] |  |
